Measurements of several laboratories.
Compare with care: the assays were run in different laboratories. Converted amounts (≈) assume the structure as drawn.

With `C/C(=N/NC(=O)c1cn(-c2ccccc2)nc1-c1ccc(C)cc1)c1c(O)cc(C)oc1=O` the MIC was 50 µg/mL (≈ 113 µM) (Bacillus subtilis; microbial growth).
`O=C(Nc1ccc2ccccc2c1)c1ccc(COC(Cn2ccnc2)c2ccc(Cl)cc2Cl)cc1` (stereo not shown) gave an MIC80 of 64 µg/mL (≈ 124 µM) (Nakaseomyces glabratus; microbial growth, broth dilution).
For `C[C@@H]1[C@H](O)[C@@H](C)/C=C/C=C/C=C/C=C/C=C/C=C/C=C/[C@H](O[C@@H]2O[C@H](C)[C@@H](O)[C@H](N)[C@@H]2O)C[C@@H]2O[C@](O)(C[C@@H](O)C[C@@H](O)[C@H](O)CC[C@@H](O)C[C@@H](O)CC(=O)O[C@H]1C)C[C@H](O)[C@H]2C(=O)O`, the MIC was 0.25 µg/mL (≈ 0.271 µM) (Cryptococcus neoformans; microbial growth, broth dilution; 72 h).
The MFC of `C#CCON=C1C=CC(=C(C#N)c2ccccc2)C=C1` is reported as 32 µg/mL (≈ 123 µM) (Nakaseomyces glabratus; microbial killing, broth dilution; ATCC15126; 48 h).
`[H]/N=C(/N)N[C@H]1[C@H](O)[C@@H](O)[C@H](O[C@@H]2O[C@@H](C)[C@](O)(C=O)[C@H]2O[C@@H]2O[C@@H](CO)[C@H](O)[C@@H](O)[C@@H]2NC)[C@@H](N/C(N)=N\[H])[C@@H]1O` has an inhibition zone of 24 mm (Bacillus subtilis; microbial growth, well diffusion; MTCC121; 1000 µg/mL, 18 h).
For `O=C(Nc1ccc2cccnc2c1)c1ccc(COC(Cn2ccnc2)c2ccc(Cl)cc2Cl)cc1` (stereo not shown), the MIC80 was 8 µg/mL (≈ 15.5 µM) (Nakaseomyces glabratus; microbial growth, broth dilution).
`CC(=O)ON=C1C=CC(=C(C#N)c2ccccc2)C=C1` gave an MIC of 16 µg/mL (≈ 60.5 µM) (Nakaseomyces glabratus; microbial growth, broth dilution; ATCC15126; 48 h).
`CNC(C)C1CCC(N)C(OC2C(N)CC(N)C(OC3OCC(C)(O)C(NC)C3O)C2O)O1` (stereo not shown) has an MIC of 1 µg/mL (≈ 2.09 µM) (Bacillus subtilis; microbial growth, broth dilution).
With `C=CC(=O)ON=C1C=CC(=C(C#N)c2ccccc2)C=C1` the MIC was 16 µg/mL (≈ 57.9 µM) (Nakaseomyces glabratus; microbial growth, broth dilution; ATCC15126; 48 h).
`Cc1ccc(NC(=O)c2ccc(COC(Cn3ccnc3)c3ccc(Cl)cc3Cl)cc2)cc1` (stereo not shown) gave an MIC80 of 0.06 µg/mL (≈ 0.125 µM) (Nakaseomyces glabratus; microbial growth, broth dilution).
With `C/C(=N/NC(=O)c1cn(-c2ccccc2)nc1-c1ccc(Cl)cc1)c1c(O)cc(C)oc1=O` the MIC was 70 µg/mL (≈ 151 µM) (Bacillus subtilis; microbial growth).
For `O=C(Nc1cccc(F)c1)c1ccc(COC(Cn2ccnc2)c2ccc(Cl)cc2Cl)cc1` (stereo not shown), the MIC80 was 0.125 µg/mL (≈ 0.258 µM) (Nakaseomyces glabratus; microbial growth, broth dilution).
The MIC of `C/C(=N/NC(=O)c1cn(-c2ccccc2)nc1-c1ccccc1)c1c(O)cc(C)oc1=O` is reported as 50 µg/mL (≈ 117 µM) (Bacillus subtilis; microbial growth).
`O=C(O)c1cn(C2CC2)c2cc(N3CCNCC3)c(F)cc2c1=O` has an inhibition zone of 30 mm (Bacillus subtilis; microbial growth, well diffusion; ATCC6051; 100 µg/mL).
With `C#CCOC(=O)ON=C1C=CC(=C(C#N)c2ccccc2)C=C1` the MFC was 16 µg/mL (≈ 52.6 µM) (Nakaseomyces glabratus; microbial killing, broth dilution; ATCC15126; 48 h).
`C[C@@H]1[C@H](O)[C@@H](C)/C=C/C=C/C=C/C=C/C=C/C=C/C=C/[C@H](O[C@@H]2O[C@H](C)[C@@H](O)[C@H](N)[C@@H]2O)C[C@@H]2O[C@](O)(C[C@@H](O)C[C@@H](O)[C@H](O)CC[C@@H](O)C[C@@H](O)CC(=O)O[C@H]1C)C[C@H](O)[C@H]2C(=O)O` gave an MIC of 0.5 µg/mL (≈ 0.541 µM) (Cryptococcus neoformans; microbial growth, broth dilution; H99; 48 h).
